Experimental data as given in ChEMBL document CHEMBL4330057, “Second generation of diazachrysenes: Protection of Ebola virus infected mice and mechanism of action” (Eur J Med Chem, 2019).
Active and inactive are the calls of the source. The calls are words filed in the database; no cut-off is given here.

Experiments:
Ebolavirus [1] = assay: Antiviral activity against Ebolavirus H. sapiens-wt/1995/Kikwit-9510621 infected in human HeLa cells assessed as inhibition of viral infection pretreated for 2 hrs followed by viral infection and measured after 48 hrs by EboV GP immunostaining based high content imaging analysis; format: functional, organism-based
[2] = Half life in human liver microsomes; format: ADME, Microsome
In short: (§1)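 Substrate depletion with mouse or human liver microsomes, 1 h at 37 °C. Clearance (μL/min/mg) and half-life derived.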

[3] = Half life in mouse liver microsomes; format: ADME, Microsome; in short: as §1
[4] = Cytotoxicity against human HeLa cells after 2 hrs by high content imaging analysis; format: cell-based
[5] = Solubility of the compound in pH 7.4 buffer by laser nephelometric method; format: physicochemical
In short: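 Solubility at pH 7.4 was measured by laser nephelometry (light scattering), in triplicate.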

Cytochrome P450 2D6 = Cytochrome P450 2D6 (Homo sapiens, UniProt P10635); assay: Inhibition of CYP2D6 (unknown origin) using 3-(2-(N, N-Diethyl-N-methylamino)ethyl)-7-Methoxy-4-Methylcoumarin as substrate; format: ADME; settings: read-out: INH
Sequence of Cytochrome P450 2D6 (P10635 whole entry): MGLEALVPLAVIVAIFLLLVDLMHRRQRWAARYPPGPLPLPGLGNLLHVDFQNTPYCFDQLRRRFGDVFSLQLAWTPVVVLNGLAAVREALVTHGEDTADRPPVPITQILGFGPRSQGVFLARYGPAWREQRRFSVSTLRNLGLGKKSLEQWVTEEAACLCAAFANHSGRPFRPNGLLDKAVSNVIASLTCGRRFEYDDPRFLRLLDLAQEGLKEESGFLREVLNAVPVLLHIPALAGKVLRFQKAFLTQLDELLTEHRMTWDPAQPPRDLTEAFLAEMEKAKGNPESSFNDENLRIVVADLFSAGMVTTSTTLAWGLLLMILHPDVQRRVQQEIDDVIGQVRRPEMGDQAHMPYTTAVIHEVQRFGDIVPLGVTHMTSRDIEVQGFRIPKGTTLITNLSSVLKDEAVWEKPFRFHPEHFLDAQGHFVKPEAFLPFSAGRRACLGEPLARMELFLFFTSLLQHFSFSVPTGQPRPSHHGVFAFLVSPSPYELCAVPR
In short: (§2)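 CYP IC50 was taken from the net fluorescent signal after incubation at 37 °C for a set time with active cytochrome P450 enzyme and a fluorescent probe substrate.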

Cytochrome P450 3A4 [6] = biological target: T1, Cytochrome P450 3A4 (Homo sapiens, UniProt P08684); assay: Inhibition of CYP3A4 (unknown origin) using 7-benzyloxyquinoline as substrate; format: ADME; in short: as §2
T1 sequence (P08684 whole entry): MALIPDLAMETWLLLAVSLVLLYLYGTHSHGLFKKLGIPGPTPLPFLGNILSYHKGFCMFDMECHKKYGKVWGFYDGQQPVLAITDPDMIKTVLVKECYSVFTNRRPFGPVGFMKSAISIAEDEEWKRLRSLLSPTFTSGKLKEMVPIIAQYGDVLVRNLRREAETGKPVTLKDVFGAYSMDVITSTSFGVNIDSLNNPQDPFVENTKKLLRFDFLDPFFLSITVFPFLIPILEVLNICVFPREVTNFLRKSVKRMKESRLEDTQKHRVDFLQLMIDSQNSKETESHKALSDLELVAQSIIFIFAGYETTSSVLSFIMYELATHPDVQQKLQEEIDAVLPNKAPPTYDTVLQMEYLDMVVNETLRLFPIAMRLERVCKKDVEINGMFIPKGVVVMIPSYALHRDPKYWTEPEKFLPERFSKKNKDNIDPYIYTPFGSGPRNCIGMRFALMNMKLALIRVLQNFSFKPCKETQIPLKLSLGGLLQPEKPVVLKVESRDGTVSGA

[7] = system: Vesicular stomatitis virus; assay: Antiviral activity against VSV expressing GFP infected in human HeLa cells assessed as inhibition of viral infection at 50 uM pre-incubated for 2 hrs followed by viral infection and measured after 6 hrs by cell mask deep red staining based assay; format: functional, organism-based
In short: (§3)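 HeLa cells pretreated 2 h with compound, then infected with rVSV-EBOV-GP-GFP (8 h) or VSV-GFP (6 h), and stained with Cell Mask Deep Red. Relative inhibition = 1 minus (% GFP-expressing cells normalised to mock). Mean ± SD of three replicates, representative of three independent experiments.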

[8] = Selectivity index, ratio of CC50 for human HeLa cells to EC50 for Ebolavirus H. sapiens-wt/1995/Kikwit-9510621 infected in human HeLa cells; format: toxicity, cell-based; settings: read-out: Ratio CC50/EC50
[9] = Clearance in mouse liver microsomes after 1 hr; format: ADME, Microsome; settings: read-out: CLH; in short: as §1
[10] = Clearance in human liver microsomes after 1 hr; format: ADME, Microsome; settings: read-out: CLH; in short: as §1
Cytochrome P450 2C19 = Cytochrome P450 2C19 (Homo sapiens, UniProt P33261); assay: Inhibition of CYP2C19 (unknown origin) using CEC as substrate; format: ADME; in short: as §2
Sequence of Cytochrome P450 2C19 (P33261 whole entry): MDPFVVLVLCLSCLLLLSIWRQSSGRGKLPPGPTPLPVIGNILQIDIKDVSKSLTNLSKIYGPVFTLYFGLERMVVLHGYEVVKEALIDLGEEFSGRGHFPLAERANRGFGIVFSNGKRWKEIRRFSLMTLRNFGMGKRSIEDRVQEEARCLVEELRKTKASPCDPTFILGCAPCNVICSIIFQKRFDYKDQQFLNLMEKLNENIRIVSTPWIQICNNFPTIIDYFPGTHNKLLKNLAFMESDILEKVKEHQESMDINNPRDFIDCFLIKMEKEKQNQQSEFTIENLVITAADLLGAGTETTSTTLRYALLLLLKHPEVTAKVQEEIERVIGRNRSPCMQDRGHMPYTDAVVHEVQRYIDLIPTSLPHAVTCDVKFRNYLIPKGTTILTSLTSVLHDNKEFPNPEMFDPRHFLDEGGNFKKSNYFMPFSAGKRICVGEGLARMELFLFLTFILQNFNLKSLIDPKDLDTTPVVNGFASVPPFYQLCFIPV

[11] = system: Vesicular stomatitis virus; assay: Antiviral activity against VSV expressing GFP infected in human HeLa cells assessed as inhibition of viral infection at 0.1 uM pre-incubated for 2 hrs followed by viral infection and measured after 6 hrs by cell mask deep red staining based assay; format: functional, organism-based; in short: as §3
[12] = Solubility of the compound in deionized water; format: physicochemical
[13] = Stability in plasma (unknown origin) after 1 hr at 37 degC; format: ADME, cell-free; settings: read-out: Stability
In short: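 Compound was incubated in plasma for 1 h at 37 °C, and the percent remaining was reported.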

Zaire ebolavirus [14] = assay: Antiviral activity against Ebolavirus Mayinga infected in Balb/c mouse assessed as protection against viral infection by measuring host survival at 10 mg/kg, ip administered 2 hrs prior to viral infection daily for 6 days and measured for 14 days relative to control; format: functional, 1976
Cytochrome P450 3A4 [15] = biological target: T1, Cytochrome P450 3A4; assay: Inhibition of CYP3A4 (unknown origin) using dibenzylfluorescein as substrate; format: ADME; in short: as §2
Cytochrome P450 3A4 [16] = biological target: T1, Cytochrome P450 3A4; assay: Inhibition of CYP3A4 (unknown origin) using 7-benzyloxy-4-trifluoromethylcoumarin as substrate; format: ADME; in short: as §2
Zaire ebolavirus [17] = assay: Antiviral activity against VSV pseudotyped Ebolavirus Mayinga expressing GFP infected in human HeLa cells assessed as inhibition of viral infection up to 50 uM pre-incubated for 2 hrs followed by viral infection and measured after 8 hrs by high content imaging analysis; format: functional, organism-based; settings: 1976; in short: as §3
Zaire ebolavirus [18] = assay: Antiviral activity against VSV pseudotyped Ebolavirus Mayinga expressing GFP infected in human HeLa cells assessed as inhibition of viral infection at 2 uM pre-incubated for 2 hrs followed by viral infection and measured after 8 hrs by cell mask deep red staining based assay; format: functional, organism-based; settings: 1976; in short: as §3
[19] = system: Vesicular stomatitis virus; assay: Antiviral activity against VSV expressing GFP infected in human HeLa cells assessed as inhibition of viral infection at 2 uM pre-incubated for 2 hrs followed by viral infection and measured after 6 hrs by cell mask deep red staining based assay; format: functional, organism-based; in short: as §3
[20] = Apparent permeability from apical to basolateral side in MDCK cells; format: ADME, cell-based, Canis lupus familiaris; settings: dog
In short: (§4)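 Apparent permeability measured in MDCK cell monolayers, apical→basolateral and basolateral→apical directions, three biological replicates.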

[21] = Apparent permeability from basolateral to apical side in MDCK cells; format: ADME, cell-based, Canis lupus familiaris; settings: dog; in short: as §4
HeLa [22] = assay: Induction of lysosomotropism in human HeLa cells infected with Ebolavirus assessed as increase in lysosome concentration in juxtanuclear region at 10 uM for 2 hrs by acridine orange staining based assay; format: functional, cell-based
In short: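 HeLa cells were pretreated with compound for 2 h, then given acridine orange for 30 min and washed. Red AO fluorescence in acidic compartments was imaged, and total intensity and average area were scored by high-content imaging. Eight wells per point, about 3000 cells/well, mean ± SD, representative of three independent experiments.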

Zaire ebolavirus [23] = assay: Antiviral activity against VSV pseudotyped Ebolavirus Mayinga expressing GFP infected in human HeLa cells assessed as inhibition of viral infection at 10 uM pre-incubated for 2 hrs followed by viral infection and measured after 8 hrs by cell mask deep red staining based assay; format: functional, organism-based; settings: 1976; in short: as §3
[24] = biological target: Cathepsin B (Homo sapiens) (UniProt P07858); assay: Inhibition of cathepsin B activity in human HeLa cells at 10 uM after 12 hrs by magic red substrate based fluorescence assay; format: cell-based
In short: (§5)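 HeLa cells were exposed to compound for 12 h, then given the Magic Red cathepsin B peptide reporter, washed, and imaged at Ex/Em 590/630. Total intensity and average area of red fluorescence were scored by high-content analysis. Eight wells per point, about 3000 cells/well, mean ± SD, three independent experiments.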

HeLa [25] = assay: Induction of lysosomotropism in human HeLa cells infected with Ebolavirus assessed as increase in fluorescence intensity of acid compartments at 10 uM for 1 hr by Lysosensor DND189 staining based assay; format: functional, cell-based
In short: (§6)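 HeLa cells were pretreated 1 h with compound (Bafilomycin A1 at 0.01 μM as acidification control), then stained with LysoSensor DND 189 for 10 min and washed. Live imaging at Ex/Em 443/505 nm. Fluorescence intensity per area was quantified by image analysis. Eight wells per point, about 3000 cells/well, mean ± SD, three independent experiments.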

Ebolavirus [26] = assay: Antiviral activity against Ebolavirus infected in mouse assessed as protection against viral infection at 20 mg/kg/day relative to control; format: functional
HeLa [27] = assay: Induction of lysosomotropism in human HeLa cells infected with Ebolavirus assessed as expansion of acid compartments at 0.01 uM for 2 hrs by acridine orange staining based assay; format: functional, cell-based
In short: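 HeLa cells pretreated 2 h, then acridine orange for 30 min, washed and imaged. Total intensity and average area of acridine orange fluorescence quantified by high-content imaging. Mean ± SD of 8 wells, about 3000 cells each, three independent experiments.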

[28] = biological target: Cathepsin B (Homo sapiens) (UniProt P07858); assay: Inhibition of cathepsin B activity in human HeLa cells at 0.01 uM after 12 hrs by magic red substrate based fluorescence assay; format: cell-based; in short: as §5
HeLa [29] = assay: Induction of lysosomotropism in human HeLa cells infected with Ebolavirus assessed as increase in fluorescence intensity of acid compartments at 0.01 uM for 1 hr by Lysosensor DND189 staining based assay; format: functional, cell-based; in short: as §6
[30] = Orthoebolavirus, H. sapiens-wt/1995/Kikwit-9510621, HeLa
[31] = Orthoebolavirus, H. sapiens-wt/1995/Kikwit-9510621, HeLa, read-out: EC50

c1cnc2c(NCCCN3CCOCC3)ccnc2c1
EC50 (Ebolavirus [1]): Not Active

CCN(CC)CCCC(C)Nc1ccnc2c(NC(C)CCCN(CC)CC)ccnc12 (stereo not drawn)
half-life [2]: > 60 min | half-life [3]: 42 min | CC50 at 2 h [4]: > 10 µM | solubility kinetic [5]: > 50 µg/mL | IC50 (Cytochrome P450 2D6): 8 µM | INH (Cytochrome P450 3A4 [6]): > 10 µM | Activity [7]: Active | selectivity ratio [8]: > 13 | microsomal CLint [9]: 32.9 µL/min/mg | microsomal CLint [10]: < 23 µL/min/mg | INH (Cytochrome P450 2C19): 3.6 µM | Activity [11]: inactive | solubility [12]: ≥ 25 mg/mL | EC90 (Ebolavirus [1]; [30]): 4.73 µM | EC50 (Ebolavirus [1]; [31]): 0.78 µM | remaining at 1 h [13]: > 85% | Activity (Zaire ebolavirus [14]): 40% | INH (Cytochrome P450 3A4 [15]): > 10 µM | INH (Cytochrome P450 3A4 [16]): > 10 µM | Activity (Zaire ebolavirus [17]): Active | Activity (Zaire ebolavirus [18]): Active | Activity [19]: inactive

CCN(CC)CCCNc1ccnc2c(NCCCN(CC)CC)ccnc12
half-life [2]: > 60 min | half-life [3]: > 60 min | CC50 at 2 h [4]: > 10 µM | solubility kinetic [5]: > 50 µg/mL | IC50 (Cytochrome P450 2D6): > 10 µM | INH (Cytochrome P450 3A4 [6]): > 10 µM | selectivity ratio [8]: > 2 | microsomal CLint [9]: < 23 µL/min/mg | microsomal CLint [10]: < 23 µL/min/mg | INH (Cytochrome P450 2C19): > 10 µM | solubility [12]: ≥ 25 mg/mL | EC90 (Ebolavirus [1]; [30]): 37.4 µM | EC50 (Ebolavirus [1]; [31]): 4.82 µM | remaining at 1 h [13]: > 85% | INH (Cytochrome P450 3A4 [15]): > 10 µM | INH (Cytochrome P450 3A4 [16]): > 10 µM

NCCCNc1ccnc2c1ccc1c2ccc2c(NCCCN)ccnc21
CC50 at 2 h [4]: > 10 µM | selectivity ratio [8]: > 1 | EC90 (Ebolavirus [1]; [30]): 20.5 µM | EC50 (Ebolavirus [1]; [31]): 10 µM

CN(C)CCOCCNc1ccnc2c1ccc1c2ccc2c(NCCOCCN(C)C)ccnc21
CC50 at 2 h [4]: 7 µM | selectivity ratio [8]: 2 | EC90 (Ebolavirus [1]; [30]): 6.74 µM | EC50 (Ebolavirus [1]; [31]): 3.53 µM

OC(CNc1ccnc2c1ccc1c2ccc2c(NCCN3CCOCC3)ccnc21)CN1CCOCC1 (stereo not drawn)
CC50 at 2 h [4]: > 10 µM | selectivity ratio [8]: > 16.7 | EC90 (Ebolavirus [1]; [30]): 3.5 µM | EC50 (Ebolavirus [1]; [31]): 0.6 µM

OC(CNc1ccnc2c(NCC(O)CN3CCOCC3)ccnc12)CN1CCOCC1 (stereo not drawn)
EC50 (Ebolavirus [1]): Not Active

CCN(CC)CCCC(C)Nc1ccnc2cccnc12 (stereo not drawn)
EC50 (Ebolavirus [1]; [31]): 10 µM

CC(C)NCC(O)COc1cccc2ccccc12 (stereo not drawn) [PROPRANOLOL]
Papp A→B [20]: 37.7 to 39 ×10⁻⁶ cm/s | Papp B→A [21]: 41.6 to 42.9 ×10⁻⁶ cm/s

CCN(CC)Cc1cc(Nc2ccnc3cc(Cl)ccc23)ccc1O
Activity (HeLa [22]): Active | Activity (Zaire ebolavirus [23]): Active | inhibition [24]: inactive | Activity (HeLa [25]): inactive

c1cc(NCCCN2CCOCC2)c2nccc(NCCCN3CCOCC3)c2n1
EC50 (Ebolavirus [1]; [31]): 10 µM

Clc1ccc2c(NCCCCNc3ccnc4cccnc34)ccnc2c1
CC50 at 2 h [4]: > 25 µM | selectivity ratio [8]: > 8.7 | EC90 (Ebolavirus [1]; [30]): 13 µM | EC50 (Ebolavirus [1]; [31]): 2.87 µM

CN[C@H]1CC[C@@H](c2ccc(Cl)c(Cl)c2)c2ccccc21 [SERTRALINE]
Activity (Ebolavirus [26]): 70%

CO/C1=C\C(C)=C\[C@@H](C)[C@@H](O)[C@@H](C)C/C(C)=C/C=C/[C@H](OC)[C@@H]([C@@H](C)[C@@H](O)[C@H](C)[C@@]2(O)C[C@@H](O)[C@H](C)[C@@H](C(C)C)O2)OC1=O
Activity (HeLa [27]): inactive | inhibition [28]: Active | Activity (HeLa [29]): Active
